Measurements taken from ChEMBL document CHEMBL3769360, “Phthalimido-thiazoles as building blocks and their effects on the growth and morphology of Trypanosoma cruzi” (Eur J Med Chem, 2016).

How the values were obtained:
[1] = Cytotoxicity against BALB/c mouse splenocytes assessed as highest non-toxic concentration causing >90 % incorporation of [3H]-thymidine after 24 hrs by beta counting method; format: cell-based, Splenocyte; settings: read-out: MNTD90
In short: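 BALB/c mouse splenocytes at 5 × 10^6 cells/well in RPMI-1640 with 10% inactivated FBS. Compounds were dissolved in DMSO (10 mg/mL stock) and serially diluted to 1.0, 5.0, 10, 25, 50 and 100 (final), in triplicate. Controls were saponin and medium with DMSO. 3H-thymidine was added, then 24 h at 37 °C, 5% CO2, and beta counting. Untreated = 100%; >90% incorporation counted as nontoxic.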

Trypanosoma cruzi [2] = experiment: Trypanocidal activity against epimastigote form of Trypanosoma cruzi Dm28c after 11 days by neubauer chamber method; format: functional; settings: 264 h
Trypanosoma cruzi [3] = experiment: Trypanocidal activity against trypamostigote form of Trypanosoma cruzi Y infected in African green monkey Vero cells after 24 hrs by neubauer chamber method; format: functional, organism-based
In short: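 Y strain trypomastigotes harvested from Vero cell supernatants, 4 × 10^5 cells/well, compounds in triplicate, benznidazole as positive control. Incubated 24 h at 37 °C, 5% CO2. Motile parasites counted in a Neubauer chamber; untreated wells = 100%. IC50 by nonlinear regression over at least seven concentrations.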

[4] = Selectivity index, ratio of MNTD90 for cytotoxicity against BALB/c mouse splenocytes to IC50 for trypamostigote form of Trypanosoma cruzi Y infected in African green monkey Vero cells; format: toxicity, cell-based; settings: read-out: Selectivity Index
Trypanosoma cruzi [5] = experiment: Induction of apoptosis in trypamostigote form of Trypanosoma cruzi Y assessed as necrotic cells at 25 uM after 24 hrs by Annexin V-FITC/propidium iodide staining based flow cytometry relative to untreated control; format: functional
In short: (§1)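 Trypomastigotes (1 × 10^7) incubated 24 h at 37 °C with or without compound. Then labelled with annexin V-FITC and propidium iodide using a kit per the manufacturer's instructions and analysed by flow cytometry. Two independent experiments, each concentration in duplicate; comparison against untreated cells.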

Trypanosoma cruzi [6] = experiment: Induction of apoptosis in trypamostigote form of Trypanosoma cruzi Y assessed as late apoptotic cells at 25 uM after 24 hrs by Annexin V-FITC/propidium iodide staining based flow cytometry relative to untreated control; format: functional; in short: as §1

Cc1ccc(-c2csc(NN3C(=O)c4ccccc4C3=O)n2)cc1
MNTC at 24 h [1]: 14.9 µM | IC50 (Trypanosoma cruzi [2]): 70.4 µM | IC50 (Trypanosoma cruzi [3]): 107 µM

O=C1c2ccccc2C(=O)N1Nc1nc(-c2ccc(F)cc2)cs1
MNTC at 24 h [1]: 2.9 µM | IC50 (Trypanosoma cruzi [2]): 26.5 µM | IC50 (Trypanosoma cruzi [3]): 52.1 µM

Cc1sc(NN2C(=O)c3ccccc3C2=O)nc1-c1ccc(Br)cc1
MNTC at 24 h [1]: 2.4 µM | IC50 (Trypanosoma cruzi [2]): 13.9 µM | IC50 (Trypanosoma cruzi [3]): 38.2 µM

O=C1c2ccccc2C(=O)N1Nc1nc(-c2ccc(Br)cc2)cs1
MNTC at 24 h [1]: 2.5 µM | IC50 (Trypanosoma cruzi [2]): 14.8 µM | IC50 (Trypanosoma cruzi [3]): 89.8 µM

O=C1c2ccccc2C(=O)N1C/C=N/N=c1\scc(-c2ccc(-c3ccccc3)cc2)n1-c1ccccc1
MNTC at 24 h [1]: 194 µM | IC50 (Trypanosoma cruzi [2]): 44.2 µM | IC50 (Trypanosoma cruzi [3]): 98 µM

COc1ccc(-c2cs/c(=N\N=C\CN3C(=O)c4ccccc4C3=O)n2-c2ccccc2)cc1
MNTC at 24 h [1]: 213 µM | IC50 (Trypanosoma cruzi [3]): 10 µM

O=C1c2ccccc2C(=O)N1C/C=N/NC(=S)Nc1ccccc1
MNTC at 24 h [1]: 50 µM | IC50 (Trypanosoma cruzi [2]): 36.9 µM

O=C1c2ccccc2C(=O)N1C/C=N/N=c1/[nH]c(CCl)cs1
MNTC at 24 h [1]: 73.7 µM | IC50 (Trypanosoma cruzi [2]): 85.7 µM | IC50 (Trypanosoma cruzi [3]): 2.2 µM | selectivity ratio [4]: 33.5

O=C(Cn1ccnc1[N+](=O)[O-])NCc1ccccc1 [BENZNIDAZOLE]
IC50 (Trypanosoma cruzi [3]): 6.3 µM | selectivity ratio [4]: 15.2 | Activity (Trypanosoma cruzi [5]): 56% | Activity (Trypanosoma cruzi [6]): 56%

O=C1c2ccccc2C(=O)N1C/C=N/N=c1\scc(-c2ccc(Cl)cc2)n1-c1ccccc1
MNTC at 24 h [1]: 211 µM | IC50 (Trypanosoma cruzi [2]): 10.6 µM | IC50 (Trypanosoma cruzi [3]): 18.4 µM

O=C1c2ccccc2C(=O)N1C/C=N/N=c1\scc(-c2ccc(F)cc2)n1-c1ccccc1
MNTC at 24 h [1]: 219 µM | IC50 (Trypanosoma cruzi [3]): 73.8 µM

O=C1c2ccccc2C(=O)N1C/C=N/N=c1\scc(-c2ccc3ccccc3c2)n1-c1ccccc1
MNTC at 24 h [1]: 205 µM | IC50 (Trypanosoma cruzi [2]): 11.9 µM | IC50 (Trypanosoma cruzi [3]): 0.5 µM | selectivity ratio [4]: 410

COc1ccc(-c2csc(NN3C(=O)c4ccccc4C3=O)n2)cc1
MNTC at 24 h [1]: 14.2 µM | IC50 (Trypanosoma cruzi [2]): 6.4 µM | IC50 (Trypanosoma cruzi [3]): 50.3 µM

O=C1c2ccccc2C(=O)N1C/C=N/N=c1\scc(-c2ccc(Cl)c(Cl)c2)n1-c1ccccc1
MNTC at 24 h [1]: 197 µM

O=C1c2ccccc2C(=O)N1Nc1nc(-c2ccc(Cl)cc2)cs1
MNTC at 24 h [1]: 2.8 µM | IC50 (Trypanosoma cruzi [2]): 30.6 µM | IC50 (Trypanosoma cruzi [3]): 86.2 µM
